Measurements: ChEMBL document CHEMBL1139407, “Pyridyl and thiazolyl bisamide CSF-1R inhibitors for the treatment of cancer” (Bioorg Med Chem Lett, 2008)

What was measured:
[1] = target: T1, Macrophage colony-stimulating factor 1 receptor (Homo sapiens, UniProt P07333); assay: Inhibition of CSF1R
NIH3T3 = assay: Antiproliferative activity against mouse 3T3 cells expressing human CSF1R after 72 hrs by Celltiter assay; format: functional
Method in brief: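 3T3 cells engineered with human full-length CSF-1R, seeded in phenol red-free DMEM with 0.05% BSA and incubated overnight. Treated with DMEM containing 80 ng/ml M-CSF plus insulin, transferrin and selenium at multiple compound concentrations. […] Growth read by MTS-type CellTiter 96 Aqueous One after 72 h.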

[2] = Bioavailability in rat at 3 mg/kg, iv and 10 mg/kg, po; format: ADME, organism-based; conditions: in vivo
[3] = Clearance in rat at 3 mg/kg, iv and 10 mg/kg, po; format: ADME, organism-based; conditions: in vivo
[4] = Volume of distribution at steady state in rat at 3 mg/kg, iv and 10 mg/kg, po; format: ADME, organism-based; conditions: in vivo, read-out: Vdss
[5] = Half life in rat at 3 mg/kg, iv and 10 mg/kg, po; format: ADME, organism-based; conditions: in vivo
Mus musculus [6] = assay: Inhibition of phosphorylated CSF1R level in 3T3/CSF1R mutant cells xenografted nude mouse at 50 mg/kg, po after 2 hrs by ELISA; format: functional
Method in brief: (§1)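 3T3 cells expressing constitutively active human mutant full-length CSF-1R (301–969) were implanted subcutaneously at 5 × 10⁶ cells in female nude mice and grown to tumors >250 mm³. After dosing, tumors were assayed for pCSF-1R by ELISA, and plasma was sampled for drug levels.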

Mus musculus [7] = assay: Inhibition of phosphorylated CSF1R level in 3T3/CSF1R mutant cells xenografted nude mouse at 50 mg/kg, po after 6 hrs by ELISA; format: functional; method in brief: as §1
[8] = target: T1, Macrophage colony-stimulating factor 1 receptor; assay: Inhibition of CSF1R assessed as residual enzyme activity at 1 uM
[9] = target: Ephrin type-A receptor 2 (Homo sapiens) (UniProt P29317); assay: Inhibition of EphA2 assessed as residual enzyme activity at 1 uM
[10] = target: Tyrosine-protein kinase HCK (Homo sapiens) (UniProt P08631); assay: Inhibition of Hck assessed as residual enzyme activity at 1 uM
[11] = target: Tyrosine-protein kinase Fyn (Homo sapiens) (UniProt P06241); assay: Inhibition of Fyn assessed as residual enzyme activity at 1 uM
[12] = target: RAF proto-oncogene serine/threonine-protein kinase (Homo sapiens) (UniProt P04049); assay: Inhibition of cRaf assessed as residual enzyme activity at 1 uM
[13] = target: Proto-oncogene tyrosine-protein kinase Src (Homo sapiens) (UniProt P12931); assay: Inhibition of Src assessed as residual enzyme activity at 1 uM
[14] = target: Vascular endothelial growth factor receptor 2 (Homo sapiens) (UniProt P35968); assay: Inhibition of KDR assessed as residual enzyme activity at 1 uM
[15] = target: Platelet-derived growth factor receptor beta (Homo sapiens) (UniProt P09619); assay: Inhibition of PDGFRbeta assessed as residual enzyme activity at 1 uM
[16] = target: Mast/stem cell growth factor receptor Kit (Homo sapiens) (UniProt P10721); assay: Inhibition of cKit assessed as residual enzyme activity at 1 uM
Chain of Mast/stem cell growth factor receptor Kit (Homo sapiens) (P10721 whole entry): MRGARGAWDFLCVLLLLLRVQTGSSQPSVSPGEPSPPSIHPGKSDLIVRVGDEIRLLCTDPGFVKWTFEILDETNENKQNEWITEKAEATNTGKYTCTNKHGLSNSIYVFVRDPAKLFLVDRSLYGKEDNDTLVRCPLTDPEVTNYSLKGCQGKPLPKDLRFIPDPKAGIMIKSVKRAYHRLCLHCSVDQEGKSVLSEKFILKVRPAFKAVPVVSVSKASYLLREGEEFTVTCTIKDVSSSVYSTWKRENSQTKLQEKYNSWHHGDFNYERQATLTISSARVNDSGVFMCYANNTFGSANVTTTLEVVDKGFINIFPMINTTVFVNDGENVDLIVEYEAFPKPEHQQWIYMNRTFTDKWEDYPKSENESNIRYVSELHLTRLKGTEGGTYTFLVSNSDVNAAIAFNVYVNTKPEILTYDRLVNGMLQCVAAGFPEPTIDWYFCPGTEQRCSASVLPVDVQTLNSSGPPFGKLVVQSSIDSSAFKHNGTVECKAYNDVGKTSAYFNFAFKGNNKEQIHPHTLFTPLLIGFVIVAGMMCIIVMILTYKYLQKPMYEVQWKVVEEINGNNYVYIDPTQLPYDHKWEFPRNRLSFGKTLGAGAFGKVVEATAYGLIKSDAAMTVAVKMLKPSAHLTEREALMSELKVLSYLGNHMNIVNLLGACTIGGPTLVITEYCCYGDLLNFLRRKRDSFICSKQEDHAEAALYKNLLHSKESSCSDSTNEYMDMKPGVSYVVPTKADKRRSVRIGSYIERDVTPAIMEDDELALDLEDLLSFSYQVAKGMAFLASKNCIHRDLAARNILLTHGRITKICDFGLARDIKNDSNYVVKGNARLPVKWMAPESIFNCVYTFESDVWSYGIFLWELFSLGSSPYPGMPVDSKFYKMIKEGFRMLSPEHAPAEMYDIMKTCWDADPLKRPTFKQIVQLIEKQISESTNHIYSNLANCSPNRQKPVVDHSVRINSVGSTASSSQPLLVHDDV

[17] = target: Glycogen synthase kinase-3 beta (Homo sapiens) (UniProt P49841); assay: Inhibition of GSK3-beta assessed as residual enzyme activity at 1 uM
Chain of Glycogen synthase kinase-3 beta (Homo sapiens) (P49841 whole entry, looked up): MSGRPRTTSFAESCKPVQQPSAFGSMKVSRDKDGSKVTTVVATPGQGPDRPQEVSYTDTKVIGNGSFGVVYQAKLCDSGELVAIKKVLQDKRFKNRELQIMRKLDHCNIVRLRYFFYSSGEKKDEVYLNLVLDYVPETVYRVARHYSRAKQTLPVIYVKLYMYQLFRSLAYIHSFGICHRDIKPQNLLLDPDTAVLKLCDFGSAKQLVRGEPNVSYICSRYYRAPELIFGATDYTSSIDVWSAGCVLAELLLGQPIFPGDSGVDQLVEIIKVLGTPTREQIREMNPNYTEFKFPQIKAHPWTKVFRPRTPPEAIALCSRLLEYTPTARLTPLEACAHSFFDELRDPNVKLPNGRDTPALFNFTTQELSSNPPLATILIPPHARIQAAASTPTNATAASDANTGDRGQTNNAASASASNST

[18] = target: Cyclin-dependent kinase 2 (Homo sapiens) (UniProt P24941); assay: Inhibition of CDK2/cyclinA assessed as residual enzyme activity at 1 uM
[19] = target: Insulin-like growth factor 1 receptor (Homo sapiens) (UniProt P08069); assay: Inhibition of IGF1-R assessed as residual enzyme activity at 1 uM
Chain of Insulin-like growth factor 1 receptor (Homo sapiens) (P08069 31-736 limits assumed): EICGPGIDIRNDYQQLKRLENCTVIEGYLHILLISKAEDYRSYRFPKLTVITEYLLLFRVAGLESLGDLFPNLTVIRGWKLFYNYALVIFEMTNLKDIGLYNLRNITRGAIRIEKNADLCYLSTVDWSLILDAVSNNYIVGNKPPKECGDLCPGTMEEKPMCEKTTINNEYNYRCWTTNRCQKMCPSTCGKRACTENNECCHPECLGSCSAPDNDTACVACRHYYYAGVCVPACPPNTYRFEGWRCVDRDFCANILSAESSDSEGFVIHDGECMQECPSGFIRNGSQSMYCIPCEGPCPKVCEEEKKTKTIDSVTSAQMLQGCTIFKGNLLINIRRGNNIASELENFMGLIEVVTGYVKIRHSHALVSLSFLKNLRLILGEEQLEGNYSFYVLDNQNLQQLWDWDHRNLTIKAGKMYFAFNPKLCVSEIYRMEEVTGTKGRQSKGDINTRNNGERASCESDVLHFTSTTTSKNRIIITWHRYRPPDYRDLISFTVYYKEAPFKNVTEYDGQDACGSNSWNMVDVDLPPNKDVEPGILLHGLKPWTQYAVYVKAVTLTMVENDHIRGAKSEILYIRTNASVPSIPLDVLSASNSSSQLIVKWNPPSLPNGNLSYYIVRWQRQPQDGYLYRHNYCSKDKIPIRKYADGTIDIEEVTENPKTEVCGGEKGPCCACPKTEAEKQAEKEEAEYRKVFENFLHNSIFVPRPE
Chain of Insulin-like growth factor 1 receptor (Homo sapiens) (P08069 741-1367 limits assumed): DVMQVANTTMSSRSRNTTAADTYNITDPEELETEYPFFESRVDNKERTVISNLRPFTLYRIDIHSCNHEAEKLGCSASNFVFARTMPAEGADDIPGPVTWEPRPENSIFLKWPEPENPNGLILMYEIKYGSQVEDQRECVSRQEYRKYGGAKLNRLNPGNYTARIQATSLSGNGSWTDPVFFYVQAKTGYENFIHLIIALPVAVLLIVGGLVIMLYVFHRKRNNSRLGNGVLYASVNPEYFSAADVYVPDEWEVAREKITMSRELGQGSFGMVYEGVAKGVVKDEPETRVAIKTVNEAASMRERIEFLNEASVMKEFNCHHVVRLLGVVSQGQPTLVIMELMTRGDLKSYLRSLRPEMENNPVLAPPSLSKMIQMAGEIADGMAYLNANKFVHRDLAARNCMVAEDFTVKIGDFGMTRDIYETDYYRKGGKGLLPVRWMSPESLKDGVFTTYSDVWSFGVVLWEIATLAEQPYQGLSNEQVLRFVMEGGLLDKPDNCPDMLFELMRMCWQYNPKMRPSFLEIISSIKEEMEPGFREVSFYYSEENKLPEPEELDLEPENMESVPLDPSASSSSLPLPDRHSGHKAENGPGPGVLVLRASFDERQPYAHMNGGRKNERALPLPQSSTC

[20] = target: Insulin receptor (Homo sapiens) (UniProt P06213); assay: Inhibition of insulin receptor assessed as residual enzyme activity at 1 uM
[21] = target: Hepatocyte growth factor receptor (Homo sapiens) (UniProt P08581); assay: Inhibition of Met assessed as residual enzyme activity at 1 uM
Chain of Hepatocyte growth factor receptor (Homo sapiens) (P08581 whole entry): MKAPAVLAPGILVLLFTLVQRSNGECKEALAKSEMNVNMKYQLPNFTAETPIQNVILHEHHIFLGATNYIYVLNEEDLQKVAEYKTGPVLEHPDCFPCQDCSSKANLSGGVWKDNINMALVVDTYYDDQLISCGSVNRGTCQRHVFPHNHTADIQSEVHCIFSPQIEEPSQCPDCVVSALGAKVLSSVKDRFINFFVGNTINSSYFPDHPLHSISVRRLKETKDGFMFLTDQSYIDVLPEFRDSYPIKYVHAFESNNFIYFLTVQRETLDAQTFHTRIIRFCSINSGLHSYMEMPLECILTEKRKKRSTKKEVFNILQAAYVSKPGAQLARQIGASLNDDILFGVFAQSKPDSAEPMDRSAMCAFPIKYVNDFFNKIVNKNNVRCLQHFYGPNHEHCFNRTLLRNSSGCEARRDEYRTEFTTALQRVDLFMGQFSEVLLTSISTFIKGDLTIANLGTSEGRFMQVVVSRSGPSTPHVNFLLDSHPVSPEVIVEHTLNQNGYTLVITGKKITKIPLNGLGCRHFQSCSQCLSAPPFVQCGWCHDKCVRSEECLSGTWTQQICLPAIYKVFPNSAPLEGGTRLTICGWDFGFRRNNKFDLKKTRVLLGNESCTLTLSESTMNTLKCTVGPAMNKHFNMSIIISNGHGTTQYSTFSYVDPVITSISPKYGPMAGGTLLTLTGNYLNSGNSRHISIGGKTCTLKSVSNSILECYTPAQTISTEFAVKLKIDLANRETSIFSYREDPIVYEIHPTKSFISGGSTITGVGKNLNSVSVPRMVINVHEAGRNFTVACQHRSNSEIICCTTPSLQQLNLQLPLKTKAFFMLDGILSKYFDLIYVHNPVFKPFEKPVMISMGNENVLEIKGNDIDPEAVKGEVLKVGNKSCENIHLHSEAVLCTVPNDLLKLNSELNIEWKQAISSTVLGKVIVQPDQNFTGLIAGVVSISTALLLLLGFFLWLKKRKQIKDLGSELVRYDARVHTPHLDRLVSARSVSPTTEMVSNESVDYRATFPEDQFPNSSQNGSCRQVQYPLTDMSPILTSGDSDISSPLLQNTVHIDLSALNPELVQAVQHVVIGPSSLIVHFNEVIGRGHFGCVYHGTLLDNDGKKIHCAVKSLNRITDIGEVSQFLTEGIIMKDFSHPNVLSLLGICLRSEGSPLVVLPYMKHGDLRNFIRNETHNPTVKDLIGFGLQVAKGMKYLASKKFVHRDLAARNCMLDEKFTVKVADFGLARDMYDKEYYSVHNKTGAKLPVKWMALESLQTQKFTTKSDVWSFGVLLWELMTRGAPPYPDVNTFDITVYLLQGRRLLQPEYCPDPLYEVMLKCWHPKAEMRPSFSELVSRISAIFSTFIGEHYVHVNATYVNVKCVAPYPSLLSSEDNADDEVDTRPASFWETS

[22] = target: Fibroblast growth factor receptor 1 (Homo sapiens) (UniProt P11362); assay: Inhibition of FGFR1 assessed as residual enzyme activity at 1 uM
[23] = target: Angiopoietin-1 receptor (Homo sapiens) (UniProt Q02763); assay: Inhibition of Tie2 assessed as residual enzyme activity at 1 uM
[24] = target: Inhibitor of nuclear factor kappa-B kinase subunit beta (Homo sapiens) (UniProt O14920); assay: Inhibition of IKK-beta assessed as residual enzyme activity at 1 uM
[25] = target: Tyrosine-protein kinase JAK2 (Homo sapiens) (UniProt O60674); assay: Inhibition of JAK2 assessed as residual enzyme activity at 1 uM
[26] = target: Receptor-type tyrosine-protein kinase FLT3 (Homo sapiens) (UniProt P36888); assay: Inhibition of Flt3 assessed as residual enzyme activity at 1 uM
[27] = target: Mitogen-activated protein kinase 1 (Homo sapiens) (UniProt P28482); assay: Inhibition of MAPK1 assessed as residual enzyme activity at 1 uM
[28] = target: Serine/threonine-protein kinase pim-1 (Homo sapiens) (UniProt P11309); assay: Inhibition of Pim-1 assessed as residual enzyme activity at 1 uM
[29] = target: Epidermal growth factor receptor (Homo sapiens) (UniProt P00533); assay: Inhibition of EGFR assessed as residual enzyme activity at 1 uM

T1 sequence (P07333 whole entry): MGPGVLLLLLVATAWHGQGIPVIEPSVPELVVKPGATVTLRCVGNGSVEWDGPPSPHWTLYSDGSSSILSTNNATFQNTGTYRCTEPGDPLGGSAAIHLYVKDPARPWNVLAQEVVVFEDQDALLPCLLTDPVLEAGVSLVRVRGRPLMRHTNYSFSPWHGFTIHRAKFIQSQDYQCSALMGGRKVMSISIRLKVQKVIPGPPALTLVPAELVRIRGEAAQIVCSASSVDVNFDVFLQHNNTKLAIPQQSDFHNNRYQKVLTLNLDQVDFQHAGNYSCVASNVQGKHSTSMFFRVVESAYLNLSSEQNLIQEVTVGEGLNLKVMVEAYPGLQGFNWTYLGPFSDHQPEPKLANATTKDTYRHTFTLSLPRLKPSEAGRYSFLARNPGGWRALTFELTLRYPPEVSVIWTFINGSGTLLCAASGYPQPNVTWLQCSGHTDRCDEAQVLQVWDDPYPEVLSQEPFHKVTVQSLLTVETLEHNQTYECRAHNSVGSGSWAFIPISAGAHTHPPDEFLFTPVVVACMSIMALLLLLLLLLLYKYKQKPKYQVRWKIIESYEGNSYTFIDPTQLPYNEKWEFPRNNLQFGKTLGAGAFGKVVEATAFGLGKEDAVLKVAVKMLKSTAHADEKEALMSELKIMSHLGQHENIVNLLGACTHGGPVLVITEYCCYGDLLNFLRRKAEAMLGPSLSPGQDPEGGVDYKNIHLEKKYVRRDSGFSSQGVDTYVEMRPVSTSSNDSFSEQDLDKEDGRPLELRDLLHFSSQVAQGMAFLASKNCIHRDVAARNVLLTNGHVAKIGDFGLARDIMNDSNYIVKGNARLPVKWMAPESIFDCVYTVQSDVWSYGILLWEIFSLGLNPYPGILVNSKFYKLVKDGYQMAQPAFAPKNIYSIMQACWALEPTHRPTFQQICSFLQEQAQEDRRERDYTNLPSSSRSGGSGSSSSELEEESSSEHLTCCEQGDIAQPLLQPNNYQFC

O=C(Nc1ccc(Cl)c(C(=O)Nc2cccnc2)c1)c1cccc(Br)c1
IC50 [1]: 14 nM
Activity (NIH3T3): 0.26 µM

Cc1cc(C)cc(C(=O)Nc2ccc(Cl)c(C(=O)Nc3cnc(C)s3)c2)c1
IC50 [1]: 6 nM
Activity (NIH3T3): 0.06 µM
bioavailability [2]: 27%
clearance [3]: 14 mL/min/kg
Vd [4]: 1.2 L/kg
half-life [5]: 1.3 h
inhibition in vivo at 50 mg/kg (Mus musculus [6]): 90%
inhibition in vivo at 50 mg/kg (Mus musculus [7]): 60%

CC(C)c1ncc(NC(=O)c2cc(NC(=O)c3cccc(C(F)(F)F)c3)ccc2Cl)s1
IC50 [1]: 13 nM
Activity (NIH3T3): 0.15 µM
bioavailability [2]: 65%
clearance [3]: 37 mL/min/kg
Vd [4]: 2.2 L/kg
half-life [5]: 1 h

CN(C)c1cccc(C(=O)Nc2ccc(Cl)c(C(=O)Nc3cccnc3)c2)c1
IC50 [1]: 16 nM
Activity (NIH3T3): 0.77 µM

Cc1ccc(C(=O)Nc2cccc(C(F)(F)F)c2)cc1NC(=O)c1cccnc1
IC50 [1]: 32 nM
Activity (NIH3T3): 1.34 µM

O=C(Nc1ccc(Cl)c(C(=O)Nc2cnc(C3CC3)s2)c1)c1cccc(C(F)(F)F)c1
IC50 [1]: 140 nM
Activity (NIH3T3): 0.1 µM

Cc1cc(C)cc(C(=O)Nc2ccc(Cl)c(C(=O)Nc3cncs3)c2)c1
IC50 [1]: 3 nM
Activity (NIH3T3): 0.11 µM

Cc1ccc(NC(=O)c2cccc(C(F)(F)F)c2)cc1NC(=O)c1cccnc1
IC50 [1]: 11 nM
Activity (NIH3T3): 2.15 µM

Cc1ncc(NC(=O)c2cc(NC(=O)c3cccc(Cl)c3)ccc2Cl)s1
IC50 [1]: 4 nM
Activity (NIH3T3): 0.18 µM
bioavailability [2]: 43%
clearance [3]: 12 mL/min/kg
Vd [4]: 0.9 L/kg
half-life [5]: 0.9 h

Cc1ccc(NC(=O)c2cccc(C(F)(F)F)c2)cc1C(=O)Nc1ccccc1
IC50 [1]: > 50000 nM
Activity (NIH3T3): >10 µM

Cc1ccc(C(=O)Nc2ccc(Cl)c(C(=O)Nc3cccnc3)c2)cc1C
IC50 [1]: 5 nM
Activity (NIH3T3): 0.15 µM

Cc1ccc(NC(=O)c2cccc(N(C)S(C)(=O)=O)c2)cc1NC(=O)c1ccc2ncccc2c1
IC50 [1]: 89 nM

Cc1cc(C)cc(C(=O)Nc2ccc(C)c(C(=O)Nc3cnc(C)s3)c2)c1
IC50 [1]: 4 nM
Activity (NIH3T3): 0.1 µM

COc1cccc(C(=O)Nc2ccc(Cl)c(C(=O)Nc3cccnc3)c2)c1
IC50 [1]: 9 nM
Activity (NIH3T3): 0.94 µM

CCN(CC)CCNC(=O)c1c(C)[nH]c(/C=C2\C(=O)Nc3ccc(F)cc32)c1C.O=C(O)C[C@H](O)C(=O)O [SUNITINIB MALATE]
Activity (NIH3T3): 0.09 µM

Cc1cccc(C(=O)Nc2ccc(Cl)c(C(=O)Nc3cccnc3)c2)c1
IC50 [1]: 10 nM
Activity (NIH3T3): 0.24 µM
bioavailability [2]: 28%
clearance [3]: 30 mL/min/kg
Vd [4]: 1.3 L/kg
half-life [5]: 0.8 h

O=C(Nc1ccc(Cl)c(C(=O)Nc2cccnc2)c1)c1cc(Cl)cc(Cl)c1
IC50 [1]: 3 nM
Activity (NIH3T3): 0.13 µM

O=C(Nc1ccc(Cl)c(C(=O)Nc2cccnc2)c1)c1cccc(F)c1
IC50 [1]: 25 nM
Activity (NIH3T3): 1.64 µM

O=C(Nc1ccc(Cl)c(C(=O)Nc2cccnc2)c1)c1ccc(Cl)c(Cl)c1
IC50 [1]: 3 nM
Activity (NIH3T3): 0.09 µM

Cc1ncc(NC(=O)c2cc(NC(=O)c3cccc(C(F)(F)F)c3)ccc2Cl)s1
IC50 [1]: 7 nM
Activity (NIH3T3): 0.05 µM
bioavailability [2]: 62%
clearance [3]: 13 mL/min/kg
Vd [4]: 1.1 L/kg
half-life [5]: 1.2 h
Activity [8]: 1%
Activity [9]: 5%
Activity [10]: 6%
Activity [11]: 7%
Activity [12]: 9%
Activity [13]: 10%
Activity [14]: 10%
Activity [15]: 45%
Activity [16]: 57%
Activity [17]: 91%
Activity [18]: 95%
Activity [19]: 107%
Activity [20]: 108%
Activity [21]: 109%
Activity [22]: 111%
Activity [23]: 111%
Activity [24]: 112%
Activity [25]: 112%
Activity [26]: 114%
Activity [27]: 116%
Activity [28]: 116%
Activity [29]: 118%
inhibition in vivo at 50 mg/kg (Mus musculus [6]): 70%
inhibition in vivo at 50 mg/kg (Mus musculus [7]): 35%

O=C(Nc1ccc(Cl)c(C(=O)Nc2cccnc2)c1)c1cccc(Cl)c1
IC50 [1]: 10 nM
Activity (NIH3T3): 0.33 µM
bioavailability [2]: 33%
clearance [3]: 16 mL/min/kg
Vd [4]: 1.4 L/kg
half-life [5]: 1.1 h

O=C(Nc1ccc(Cl)c(C(=O)Nc2cncs2)c1)c1cccc(Cl)c1
IC50 [1]: 5 nM
Activity (NIH3T3): 0.52 µM
bioavailability [2]: 20%
clearance [3]: 54 mL/min/kg
Vd [4]: 1.8 L/kg
half-life [5]: 0.5 h

Cc1ccc(NC(=O)c2cccc(C(F)(F)F)c2)cc1C(=O)Nc1cccnc1
IC50 [1]: 37 nM
Activity (NIH3T3): 0.23 µM
bioavailability [2]: 40%
clearance [3]: 16 mL/min/kg
Vd [4]: 1 L/kg
half-life [5]: 1 h

Cc1ncc(NC(=O)c2cc(NC(=O)c3cc(F)cc(C(F)(F)F)c3)ccc2Cl)s1
IC50 [1]: 7 nM
Activity (NIH3T3): 0.11 µM
bioavailability [2]: 31%
clearance [3]: 2 mL/min/kg
Vd [4]: 1.4 L/kg
half-life [5]: 7.3 h
inhibition in vivo at 50 mg/kg (Mus musculus [6]): 100%
inhibition in vivo at 50 mg/kg (Mus musculus [7]): 100%

O=C(Nc1ccc(Cl)c(C(=O)Nc2cncs2)c1)c1cccc(C(F)(F)F)c1
IC50 [1]: 3 nM
Activity (NIH3T3): 0.27 µM
bioavailability [2]: 40%
clearance [3]: 58 mL/min/kg
Vd [4]: 4.2 L/kg
half-life [5]: 1.2 h

Cc1cc(C)cc(C(=O)Nc2ccc(Cl)c(C(=O)Nc3cnc(C(C)C)s3)c2)c1
IC50 [1]: 31 nM
Activity (NIH3T3): 0.11 µM

Cc1ccc(C(=O)Nc2cccc(C(F)(F)F)c2)cc1C(=O)Nc1cccnc1
IC50 [1]: 6900 nM

O=C(Nc1ccc(Cl)c(C(=O)Nc2cccnc2)c1)c1cccc(C(F)(F)F)c1
IC50 [1]: 16 nM
Activity (NIH3T3): 0.14 µM
bioavailability [2]: 76%
clearance [3]: 20 mL/min/kg
Vd [4]: 1.5 L/kg
half-life [5]: 1 h

Cc1ncc(NC(=O)c2cc(NC(=O)c3cccc(C(F)(F)F)c3)ccc2C)s1
IC50 [1]: 10 nM
Activity (NIH3T3): 0.11 µM

Cc1cc(C)cc(C(=O)Nc2ccc(Cl)c(C(=O)Nc3cccnc3)c2)c1
IC50 [1]: 8 nM
Activity (NIH3T3): 0.05 µM

Cc1ncc(NC(=O)c2cc(NC(=O)c3cc(F)cc(Cl)c3)ccc2Cl)s1
IC50 [1]: 11 nM
Activity (NIH3T3): 0.13 µM

Cc1ncc(NC(=O)c2cc(NC(=O)c3cccc(Cl)c3)ccc2C)s1
IC50 [1]: 7 nM
Activity (NIH3T3): 0.32 µM
